The text below walks through data of PMC3651860 (Journal of the American Chemical Society, 2011).

One test has as its system Akt-S473E. In words: ELISA with immobilized Akt-S473E. It is filed as binding. An outline of the steps: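 Akt1-S473E kinase domain, expressed in Hi5 insect cells, was immobilized on Ni-NTA plates. It was incubated with varying concentrations of biotinylated test peptide. Binding signal was normalized to the binding observed at saturation.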
Background: In an ELISA, binding on a coated surface is turned into a signal by an enzyme label.

The subject of test [1] is Akt1-S473E-T308P. In words: Competitive enzyme kinetic assays of Akt1 with triligand. It counts as biochemical. In short, it runs like this: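 Akt1 kinase domain (S473E mimic, Hi5 insect-cell expressed, T308-phosphorylated form) assayed at varying peptide-substrate or ATP concentrations across varying test compound concentrations. KM and Vmax were fitted by nonlinear regression. Ki came from negative x-intercepts of Dixon plots (1/v vs [compound], varying ATP), and Ki' from intercepts of Cornish-Bowden plots ([peptide]/v vs [compound], varying peptide). Both are given as mean ± standard deviation.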

Another test deals with GSK3β. The test is described as follows: ELISA-based binding analysis over a range of kinase concentrations, GSK3β. The note with it: Figure S18.
The test system of the next test is Akt1. In words: ELISA-based binding analysis over a range of kinase concentrations, Akt1. The note with it: Figure S18.
Test [2] concerns Akt1-S473E-T308P. The test is described as follows: Akt1 kinase inhibition test of candidate anchor sequences. It counts as biochemical. As to conditions: Figure S6.
Target sequence in this assay (P31749 150-480 S473E limits assumed): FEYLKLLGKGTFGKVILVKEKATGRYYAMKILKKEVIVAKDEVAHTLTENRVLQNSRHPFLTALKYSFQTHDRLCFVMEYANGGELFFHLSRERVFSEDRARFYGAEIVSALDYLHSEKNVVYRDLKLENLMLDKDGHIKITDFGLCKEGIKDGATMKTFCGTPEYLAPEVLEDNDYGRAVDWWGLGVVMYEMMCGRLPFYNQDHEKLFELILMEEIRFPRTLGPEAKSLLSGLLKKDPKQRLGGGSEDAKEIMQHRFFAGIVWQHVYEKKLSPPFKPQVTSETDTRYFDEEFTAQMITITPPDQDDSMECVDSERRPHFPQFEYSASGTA
The subject of test [3] is Akt1-S473E-T308P. As to conditions: read-out: KM (literature); ATP; ref 21 (Klein et. al.); cited from earlier work.
The test system of test [4] is AKT in fixed OVCAR3 cells. The test is described as follows: Immunocytochemistry. It is filed as cell-based. As to conditions: permeabilized OVCAR3 cells, unstimulated vs EGF+insulin. In short, it runs like this:
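OVCAR3 cells were left unstimulated or treated with EGF plus insulin, then fixed and permeabilized. They were stained with fluorescein-labelled test compound, and a fluorescein-conjugated anti-Akt monoclonal antibody served as benchmark. Akt localization was imaged by immunofluorescence microscopy.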

Test [5] has as its target Akt1 kinase domain with the S473E mutation (Akt1-S473E).

Entries after “also recorded” stand apart in the source; their conditions may differ. Like-named read-outs stand apart in the source and are kept apart here. Primed or numbered codes have the meaning given here. Biotin′ = not defined here; Az8 = not defined here

Regarding “triligand: tertiary peptide Ac-Az8-RHERI-CONH2 conjugated to the biligand to form a biotinylated branched triligand (chain 1 VFYRLGY; chain 2 FWFLRG; not fully specified; N-terminal azido amino acid Az8 before V, joined through a 1,4-triazole to the Pra of the secondary peptide; C-terminal biotin | N-terminal propargylglycine (Pra) before F, joined through a 1,4-triazo)”, the “affinity for Akt1 (in words)” value with Akt-S473E (comparison within anchor/biligand/triligand series) is listed as “only marginally improved over the biligand; also recorded: only a modest affinity improvement”. Further, in the test on Akt1-S473E-T308P [1], the “inhibitory potency (in words)” value was “low micromolar inhibitory potency”. Further, the “effect on KM” value with Akt1-S473E-T308P [1] (ATP is the varied substrate) is given as “no effect on KM”; in the test on Akt1-S473E-T308P [1] (peptide concentration is varied) it was “KM decreases”. The “effect on enzyme Vmax” value with Akt1-S473E-T308P [1] (increasing triligand concentration, varied [ATP] or varied [peptide]) was “reduction in the enzyme Vmax for both substrates”. The inhibition mode entry in the test on Akt1-S473E-T308P [1] (varied [ATP], variable [Triligand]) is recorded as “noncompetitive inhibition”; with Akt1-S473E-T308P [1] (varied [ATP], variable [Triligand], listed as Triligand), “Noncompetitive”; in the test with Akt1-S473E-T308P [1] (varied [Peptide], variable [Triligand]) it was “uncompetitive inhibition”. In addition, the “mode of inhibition / inhibitory mechanism, overall” value with Akt1-S473E-T308P [1] (with respect to ATP and peptide substrates) is reported as “allosteric mode of inhibition; also recorded: triligand inhibition occurs in a noncompetitive fashion; also recorded: not competitive with respect to either the peptide or ATP binding site; also recorded: allosteric mechanism”. Moreover, the “decrease of affinity for GSK3β, biligand to triligand” value in the test with GSK3β is on record as “approximately 2 fold”. Further, in the test on Akt1, the “change of affinity for Akt1, biligand to triligand” value is listed as “increases modestly”.

Take Az8-VFYRLGY-CONH2 [anchor peptide]: the affinity with Akt-S473E (anchor peptide, Akt, assay of this value not stated at the place) was greater than 25 µM. In addition, the “inhibition of the Akt1 kinase” value in the test with Akt1-S473E-T308P [2] (absence of the conjugated small molecule inhibitor (Ac7)) and with Akt1-S473E-T308P [2] (presence of the conjugated small molecule inhibitor (Ac7)) was roughly 95% each time.

Turning to `Nc1ncnc2c1ncn2[C@@H]1O[C@H](COP(=O)(O)OP(=O)(O)OP(=O)(O)O)[C@@H](O)[C@H]1O` [ATP, reference compound], the Km – broadly, the concentration of substrate that gives half-maximal velocity – was 155 µM in the test on Akt1-S473E-T308P [3] and 213 ± 25 µM with Akt1-S473E-T308P [1] (read-out: KM (this work), Akt1-S473E-T308P, nonlinear regression (GraphPad), V vs. [ATP], variable [Triligand]). In addition, the maximal velocity (Vmax) (in general, the top rate of the reaction or transport when substrate is in excess) with Akt1-S473E-T308P [1] (Akt1-S473E-T308P, V vs. [ATP], variable [Triligand], nonlinear regression) was 98996 ± 8242 pmol/min/mg.

For “fluorescein-labeled triligand: fluorescein-labeled triligand employed as an ICC imaging agent (chain 1 VFYRLGY; chain 2 FWFLRG; chain 3 RHERI; N-terminal azido amino acid Az8 before V, joined through a 1,4-triazole to the Pra of the secondary peptide | N-terminal propargylglycine (Pra) before F, joined through a 1,4-triazole to Az8 of the an)”, in test [4], the “Akt localization in ICC (in words)” value is “localization of Akt at the plasma membrane after cell stimulation”.

For the molecule {Ac-Az8}-VFYRLGY-{Biotin′} (reading uncertain; also: printed as Ac-Az8-VFYRLGY-Biotin) [biotinylated anchor peptide Ac-Az8-VFYRLGY-Biotin], the equilibrium dissociation constant (Kd) – broadly, a measure of binding affinity in units of concentration – in test [5] was greater than 25 µM.
